Measured values published in ChEMBL document CHEMBL1250501, “Anti-tubercular agents. Part 5: synthesis and biological evaluation of benzothiadiazine 1,1-dioxide based congeners” (Eur J Med Chem, 2010).
The source made the active and inactive calls. The calls are words filed in the database; no cut-off is given here.

Columns and labels:
Aspergillus niger = test: Antifungal activity against Aspergillus niger at 20 ug/ml after 48 hrs by cup plate method; format: functional, organism-based
Method in brief: (§1)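 Agar well (cup plate) diffusion on potato dextrose agar 39 g/L, with compounds dissolved in DMSO. Plates were incubated at 28 ± 2 °C for 48 h and inhibition zones measured to the nearest mm. Three replicates per treatment. Amphotericin B positive control; solvent control included.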

Aspergillus sp. = test: Antifungal activity against Aspergillus sp. at 20 ug/ml after 48 hrs by cup plate method; format: functional, organism-based; method in brief: as §1
Candida albicans = test: Antifungal activity against Candida albicans MTCC 227 at 20 ug/ml after 48 hrs by cup plate method; format: functional, organism-based
Method in brief: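 Agar well (cup plate) diffusion on potato dextrose agar 39 g/L. Compounds dissolved in DMSO and loaded into 6 mm wells. Incubated at 28 ± 2 °C for 48 h. Inhibition zone diameter measured to the nearest millimetre, three replicates per treatment. DMSO solvent as negative control, amphotericin B as positive control.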

[1] = test system: Mycobacterium tuberculosis; test: Antimycobacterial activity against Mycobacterium tuberculosis H37Rv infected in BALB/c mouse lung assessed as reduction of bacterial load at 25 mg/kg, po administered 1 week after infection measured after 4 weeks; format: functional
Method in brief: (§2)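 Female BALB/c mice, 6 weeks old, 20–22 g, acclimatised one week. Infected intranasally with about 1.5 × 10⁶ CFU of H37Rv grown 10 days in 7H9/ADC. Treatment began 1 week post-infection, given orally in 50% PEG in water, for 4 weeks. Lungs and spleens homogenised in saline with 0.05% Tween 80. Duplicate 10-fold dilutions plated on 7H10/OADC, 37 °C, 5% CO₂, 4–6 weeks. Result expressed as log₁₀ CFU per organ versus untreated controls.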

[2] = Cytotoxicity against mouse AML-12 cells assessed as cell viability at 5 ug/ml after 24 hrs by MTT assay; format: cell-based; conditions: read-out: Activity
Method in brief: (§3)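 AML-12 hepatocytes in 96-well format, in DMEM with 10% FCS. Exposed to test material at 2–100 µg/mL for 24 h at 37 °C in CO₂. MTT then added for 3 h and formazan formation read. Percentage cytotoxicity calculated relative to untreated cells.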

[3] = Cytotoxicity against mouse AML-12 cells assessed as cell viability at 2 ug/ml after 24 hrs by MTT assay; format: cell-based; conditions: read-out: Activity; method in brief: as §3
[4] = Cytotoxicity against mouse AML-12 cells assessed as cell viability at 10 ug/ml after 24 hrs by MTT assay; format: cell-based; conditions: read-out: Activity; method in brief: as §3
[5] = Cytotoxicity against mouse AML-12 cells assessed as cell viability at 50 ug/ml after 24 hrs by MTT assay; format: cell-based; conditions: read-out: Activity; method in brief: as §3
[6] = test system: Mycobacterium tuberculosis; test: Antimycobacterial activity against Mycobacterium tuberculosis H37Rv infected in BALB/c mouse spleen assessed as reduction of bacterial load at 25 mg/kg, po administered 1 week after infection measured after 4 weeks; format: functional; method in brief: as §2
[7] = Cytotoxicity against mouse AML-12 cells assessed as cell viability at 100 ug/ml after 24 hrs by MTT assay; format: cell-based; conditions: read-out: Activity; method in brief: as §3
[8] = Cytotoxicity against mouse AML-12 cells assessed as cell viability at 25 ug/ml after 24 hrs by MTT assay; format: cell-based; conditions: read-out: Activity; method in brief: as §3

| Compound | inhibition zone (IZ) (Aspergillus niger) | inhibition zone (IZ) (Aspergillus sp.) | inhibition zone (IZ) (Candida albicans) | log10cfu [1] | viability at 24 h, 5 ug/ml [2] | viability at 24 h, 2 ug/ml [3] | viability at 24 h, 10 ug/ml [4] | viability at 24 h, 50 ug/ml [5] | log10cfu [6] | viability at 24 h, 100 ug/ml [7] | viability at 24 h, 25 ug/ml [8] |
| --- | --- | --- | --- | --- | --- | --- | --- | --- | --- | --- | --- |
| NYSTATIN | 26 mm | 16 mm | inactive | – | – | – | – | – | – | – | – |
| O=[N+]([O-])c1ccc(/C=N/NC2=NS(=O)(=O)c3ccccc3N2c2ccccc2)o1 | – | – | – | 4.8 | 9% | 2.4% | 9.1% | 8.7% | 2 | 14.9% | 8.5% |
